TRPC4 PAM = allosterically enhances the mouse TRPC4 cation channel. Q9QUQ5. HEK293 TRPC4beta/mu-opioid, DAMGO EC20, Fluo-4 Ca2+ flux; hits give high values. B-score at 10 µM. actives 0.42% (n = 310,000). AID 2227;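 active = B-score of calcium response area above 5 SD of library B-scores, with initial fluorescence ratio within 5 SD of library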;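 also: B-score of integrated fluorescence ratio over time as area under calcium response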
TRPC4 agonist = opens the mouse TRPC4 cation channel. Q9QUQ5. HEK293 TRPC4beta/mu-opioid, Fluo4 calcium fluorescence; hits give high values. B-score at 10 µM. actives 0.49% (n = 310,000). AID 2237;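 active = B-score above 5 SD of library B-scores, and initial fluorescence ratio not above library mean plus 5 SD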;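 also: positive B-score marks a calcium rise read as TRPC4 activation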
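Assay system: HEK293 stable line with TRPC4beta plus mu-opioid receptor. Times: dye 45 min RT, read 110 s. Measured by: kinetic Fluo4 calcium fluorescence. Measure: B score of integrated ratio. Controls: assay buffer as low control, maximal DAMGO as high control.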
TRPC6 act = activates the mouse TRPC6 cation channel | Q61143 | HEK293-TRPC6 membrane potential dye fluorescence; hits give high values | B-score at 10 µM | actives 0.13% (n = 310,000) | AID 2550;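 active = B-score of the integrated fluorescence ratio above library mean plus 3 SD, and starting fluorescence ratio within library mean plus 5 SD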;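 also: higher score means more depolarization so channel activation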
Target sequence (Q61143 whole entry, looked up): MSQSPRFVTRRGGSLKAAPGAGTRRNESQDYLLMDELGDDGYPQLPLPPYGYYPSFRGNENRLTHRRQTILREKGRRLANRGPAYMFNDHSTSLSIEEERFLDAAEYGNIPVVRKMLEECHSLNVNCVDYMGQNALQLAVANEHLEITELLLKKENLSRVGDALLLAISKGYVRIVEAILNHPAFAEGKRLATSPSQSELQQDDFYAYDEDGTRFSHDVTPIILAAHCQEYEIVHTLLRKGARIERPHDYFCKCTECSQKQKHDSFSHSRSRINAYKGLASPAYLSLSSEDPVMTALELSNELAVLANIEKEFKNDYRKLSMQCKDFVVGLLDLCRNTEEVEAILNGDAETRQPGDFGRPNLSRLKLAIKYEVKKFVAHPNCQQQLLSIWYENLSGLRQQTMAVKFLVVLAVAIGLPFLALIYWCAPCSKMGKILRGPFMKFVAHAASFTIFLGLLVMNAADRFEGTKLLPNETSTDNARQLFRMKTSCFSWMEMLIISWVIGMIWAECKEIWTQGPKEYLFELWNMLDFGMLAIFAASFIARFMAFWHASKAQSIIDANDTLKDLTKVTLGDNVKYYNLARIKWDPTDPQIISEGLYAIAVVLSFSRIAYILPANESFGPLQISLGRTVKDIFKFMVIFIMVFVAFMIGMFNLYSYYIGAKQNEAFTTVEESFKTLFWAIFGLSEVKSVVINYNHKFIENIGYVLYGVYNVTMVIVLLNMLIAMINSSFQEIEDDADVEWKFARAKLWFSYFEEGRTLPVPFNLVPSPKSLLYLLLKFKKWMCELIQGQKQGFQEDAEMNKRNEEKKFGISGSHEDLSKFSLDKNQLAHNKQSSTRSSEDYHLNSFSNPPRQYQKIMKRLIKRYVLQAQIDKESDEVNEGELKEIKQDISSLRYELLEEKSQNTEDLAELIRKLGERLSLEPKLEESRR
TRPC6 inhibitor = mouse TRPC6 channel inhibition; Q61143; B-score at 10 µM; actives 1.1% (n = 310,000); HEK293-TRPC6, membrane potential dye, ACh-evoked depolarization; hits give low values;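 active = B-score under library mean minus 3 SD, initial fluorescence not abnormally high, positive integrated signal ratio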;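 also: B-score derived from integrated fluorescence ratio over the kinetic read; more negative B-score means stronger inhibition of depolarization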
TRPC4 block = blocks the mouse TRPC4 cation channel. Q9QUQ5. HEK293 TRPC4beta/mu-opioid, DAMGO-evoked Fluo4 calcium flux; hits give low values. B-score at 10 µM. actives 0.39% (n = 300,000);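 active = B-score over 3 SD under the library average, no early fluorescence shift, positive overall ratio signal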
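Assay system – HEK293 line stably carrying TRPC4beta and mu-opioid receptor · Doses – single dose · Detection – Fluo4 calcium-dye fluorescence, kinetic read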
TRPC4 spec 2 = second check of whether TRPC6 inhibitors also affect mouse TRPC4; inhibition, % at 10 µM; shares compounds with TRPC6 inhibitor; actives 42% (n = 920); HEK293 TRPC4/MOR, membrane potential dye fluorescence; channel activated by saturating DAMGO dose;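 active = compounds whose fluorescence signal differed from control wells by over 3 SD, either direction, in both duplicate plates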
TRPC4 spec = mouse TRPC4 off-target activity of TRPC6 inhibitors; actives 61% (n = 920); shares compounds with TRPC6 inhibitor; HEK293 TRPC4/mu-opioid, membrane potential fluorescence; activity change, negative = inhibition, % at 10 µM;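 active = rise or fall in signal beyond 3 SD of buffer-only wells in both replicate plates, either sign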;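 also: integrated kinetic ratio of fluorescence range over baseline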
HEK293 MPD ctr 2-1 = second counter-screen for TRPC6 inhibitors: parental HEK293 cells; signal change vs control, % at 10 µM; shares compounds with TRPC6 inhibitor; parental HEK293 membrane potential dye fluorescence; maximal acetylcholine challenge after compound addition; AID 2779; actives 31% (n = 920);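 active = membrane potential signal moving either way by over 3 SD of the maximum-effect control, in both duplicate plates, meaning non-specific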
HEK293 MPD ctr-1 = checks TRPC6 inhibitor effects in parental HEK293 cells | shares compounds with TRPC6 inhibitor | parental HEK293 membrane potential dye fluorescence | membrane potential signal change, % at 10 µM | actives 60% (n = 920) | AID 2780;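 active = membrane potential signal shifting up or down by more than 3 SD of buffer-only wells, on both duplicate plates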
HEK293 MPD ctr-2 = counter-screen for TRPC6 modulators: effect in parental HEK293 cells. shares compounds with TRPC6 inhibitor. membrane potential dye fluorescence. membrane potential signal change, % at 10 µM. actives 51% (n = 2,400);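 active = membrane potential signal moves up or down beyond 5 SD from buffer-only wells, on both duplicate plates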
HEK293 MPD ctr 2-2 = parental HEK293 nonspecific activity of TRPC6 modulators, second screen. shares compounds with TRPC6 inhibitor. membrane potential dye fluorescence; after compound, maximal acetylcholine stimulation. inhibition, % at 10 µM. actives 14% (n = 2,400). AID 488926;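 active = membrane potential signal drops by more than 5 SD from the mean control signal, in both duplicate plates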;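 also: plate controls were acetylcholine ECmax control wells for no effect and buffer only wells for full effect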
TRPC4/MOR mod = tests whether TRPC6 modulators also affect mouse TRPC4; actives 69% (n = 2,400); percent change from control (negative = decrease, positive = increase), % at 10 µM; shares compounds with TRPC6 inhibitor; AID 488927; HEK293 TRPC4/mu-opioid, membrane potential fluorescence;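 active = membrane potential signal moved up or down beyond 5 SD of buffer control wells, in both duplicate plates, actives on both sides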;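 also: plate controls were assay buffer wells for no effect and DAMGO maximal-effect wells for full effect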
TRPC4/MOR inh 2 = mouse TRPC4 off-target activity of TRPC6 modulators, second screen; shares compounds with TRPC6 inhibitor; HEK293 TRPC4/mu-opioid, membrane potential dye fluorescence; stimulated with maximal-effect DAMGO; actives 55% (n = 2,400); inhibition, % at 10 µM;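 active = drop in membrane potential signal beyond 5 SD of the control wells in both duplicate plates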;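 also: TRPC4 counter screen for TRPC6 hits run under conditions tuned for TRPC6 not TRPC4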
TRPC6 inh conf = confirmation of mouse TRPC6 inhibitors. inhibition, % at 10 µM. actives 43% (n = 3,300). HEK293-TRPC6, membrane potential dye, ACh-evoked depolarization. AID 488960. shares compounds with TRPC6 inhibitor;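 active = fluorescence ratio falls more than 5 SD below the full-stimulation control mean, in both duplicate runs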;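 also: integrated fluorescence ratio of peak minus minimum over baseline after agonist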
TRPC6 act conf = confirmation of mouse TRPC6 activators | shares compounds with TRPC6 inhibitor | HEK293-TRPC6 membrane potential dye fluorescence, FDSS | activation, % at 10 µM | actives 11% (n = 2,800);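 active = ratio signal rise beyond 5 SD above unstimulated control wells' mean, seen in both duplicate runs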;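 also: plate controls were buffer EC0 wells for no effect and acetylcholine ECmax response for full effect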
* hit, by the source's call; i = inactive; · = no result shown; + = active, no number. In the library only some 2.3% were active in any assay of this set; here they are far more common.

SMILES	TRPC4 PAM	TRPC4 agonist	TRPC6 act	TRPC6 inhibitor	TRPC4 block	HEK293 MPD ctr-2	HEK293 MPD ctr 2-2	TRPC4/MOR mod	TRPC4/MOR inh 2	TRPC6 inh conf	TRPC6 act conf	others
CCCN1C=CC(=CC=C(C#N)C#N)C=C1	i	i	i	i	i	·	·	·	·	·	·
O=C(c1ccc(Cl)c(S(=O)(=O)Nc2ccc(F)cc2)c1)N1CCN(c2ccccn2)CC1	i	i	i	-10*	i	·	·	·	·	i	i	TRPC4 spec 2=i;TRPC4 spec=9.5%*;HEK293 MPD ctr 2-1=i;HEK293 MPD ctr-1=4.3%*
CCOC(=O)C1(Cc2ccccc2)CCCN(C(=O)c2cnn(CC)c2)C1 (stereo unspecified)	i	i	i	i	i	·	·	·	·	·	·
Cc1ccc(-c2n[nH]c(=S)n2Cc2ccccc2)cc1	i	i	i	-5*	i	i	i	i	i	i	i
CCC(C)Nc1nc(-c2ccccn2)nc2ccccc12 (stereo unspecified)	i	i	i	-5.2*	i	-274%*	i	-40%*	53%*	i	i
COc1cccc(CNC(=O)c2nnn(CC(=O)Nc3cccc(C)c3)c2N)c1	i	i	i	i	i	·	·	·	·	·	·
CC(NCCC(Cc1ccccc1)c1ccco1)c1ccccc1 (stereo unspecified)	i	i	12*	-5.6*	-6*	167%*	i	42%*	40%*	i	36%*
N#CC(c1ccccc1)N(CCCCl)C(=O)c1ccccc1 (stereo unspecified)	i	i	i	i	i	·	·	·	·	·	·
CN(C)CC#CCC(O)(c1ccccc1)C1CCCCC1 (stereo unspecified)	i	i	i	-6.5*	i	i	105%*	20%*	36%*	78%*	i
CC1CCCN1CC#CC(O)(c1ccccc1)c1ccccc1 (stereo unspecified)	i	i	i	-8.7*	-7*	·	·	·	·	82%*	·	TRPC4 spec 2=i;TRPC4 spec=4.5%*;HEK293 MPD ctr 2-1=-44%*;HEK293 MPD ctr-1=8.2%*
COc1cccc2c1nc(C)c1cc(C)oc12	i	i	i	-5.8*	i	-316%*	i	-54%*	42%*	i	i
COCCNCC(=O)N1c2ccccc2Sc2ccccc21	i	i	i	i	i	·	·	·	·	·	·
CCOC(=O)c1cc2[nH]c3ccccc3c2[n+](-c2ccc([N+](=O)[O-])cc2)c1C	i	i	i	-7.6*	i	-275%*	i	-50%*	56%*	60%*	i
COC(=O)C1=C(C)N(Cc2ccccc2)C(=NCCCCO)N[C@H]1CCc1ccccc1	i	i	i	i	i	·	·	·	·	·	·
CC(O)(C#CCN1CCCCC1)c1ccccc1 (stereo unspecified)	i	i	i	i	i	·	·	·	·	·	·
O=C([C@H](Cc1ccccc1)NS(=O)(=O)c1ccc(Cl)cc1)N1CC[C@@]2(O)CCCC[C@H]2C1	i	i	i	i	i	·	·	·	·	·	·
Cc1oc(-c2ccc(Cl)cc2)nc1CN1CCCC(C(=O)NCc2ccco2)C1 (stereo unspecified)	i	i	16*	-6.7*	i	114%*	i	20%*	51%*	47%*	92%*
CCOC(=O)c1cnc2c(ccc3ccccc32)c1NCCCN(C)C	i	i	i	-6.4*	i	i	70%*	i	56%*	48%*	i
CCN(CC)CCNC(=O)Cn1nc(Cc2ccncc2)c2ccccc2c1=O	i	i	i	-6.2*	i	i	i	i	i	i	i
Cc1ccccc1NC(=S)NCc1ccccc1	i	i	i	i	i	·	·	·	·	·	·
COc1ccc(C2=Nn3c([n+](C)c4ccccc43)SC2)cc1	i	i	i	-7.1*	i	·	·	·	·	109%*	i	TRPC4 spec 2=66%*;TRPC4 spec=-20%*;HEK293 MPD ctr 2-1=-36%*;HEK293 MPD ctr-1=-338%*
CN1CCc2c(sc3c2c(=O)n(-c2ccccc2)c2nncn32)C1	i	i	i	-5.9*	i	-101%*	i	-20%*	i	i	i
Brc1ccc(-c2noc3c2-c2nc(C4CCCCC4)sc2CC3)cc1	i	i	i	i	i	·	·	·	·	·	·
CC(O)(C#CCN1CCCC1)c1ccccc1 (stereo unspecified)	i	i	i	i	i	·	·	·	·	·	·
CCN(CC)CC(=O)Nc1cc(N(C)C)nc2ccccc12	i	i	i	-7.5*	i	·	·	·	·	68%*	i	TRPC4 spec 2=70%*;TRPC4 spec=-25%*;HEK293 MPD ctr 2-1=3.0%*;HEK293 MPD ctr-1=-474%*
C=CCOc1c(CNC2CCCC2)cc(Cl)cc1OC	i	i	i	-5.4*	-6*	431%*	151%*	99%*	90%*	95%*	·
